Laboratory results published in ChEMBL document CHEMBL1144977, “Synthesis of pyrimidinopyridine-triazene conjugates targeted to abl tyrosine kinase” (Bioorg Med Chem Lett, 2003).

Experiments:
K562 = assay: Cytotoxic effect in K562 cells; settings: Homo sapiens
[1] = biological target: Tyrosine-protein kinase ABL (Homo sapiens, UniProt P00519+P42684); assay: Inhibition of Abl tyrosine kinase; assay type: protein assay
[2] = Alkylating activity (0.1 mM) was determined at pH 7.4; expressed as OD (540n m)/mM of drug); assay type: ADME; settings: pH 7.4, 100 µM
Outline: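 Alkylation read as OD at 540 nm per mM of drug. Drug at 0.1 mM was pre-incubated with NBP in TRIS buffer pH 7.4 for 2 h at 37 °C, then triethylamine/acetone was added.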

SMILES | IC50 (K562) [µM] | IC50 [1] [µM] | Alkylating activity [2]
Nc1ccc(C(=O)Nc2cccc(Nc3nccc(-c4cccnc4)n3)c2)cc1 | 9.88 | 4.89 | –
c1cc(N/N=N/CCN2CCOCC2)cc(Nc2nccc(-c3cccnc3)n2)c1 | 10.1 | 10 | –
Cc1ccc(NC(=O)c2ccc(N)cc2)cc1Nc1nccc(-c2cccnc2)n1 | 68 | > 10 | 0.0002
Cc1ccc(NC(=O)c2ccc(N=NN(C)CO)cc2)cc1Nc1nccc(-c2cccnc2)n1 | – | – | 0.0015
Cc1ccc(NC(=O)c2ccc(/N=N/N(C)C)cc2)cc1Nc1nccc(-c2cccnc2)n1 | 2.16 | 0.1946 | 0.0002
COCC/N=N/Nc1cccc(Nc2nccc(-c3cccnc3)n2)c1 | 5.39 | 8.6 | –
COCCN=NNc1ccc(C(=O)Nc2cccc(Nc3nccc(-c4cccnc4)n3)c2)cc1 | 16.2 | 0.903 | 0.0002
Cc1ccc(NC(=O)c2ccc(/N=N/N(C)CCCl)cc2)cc1Nc1nccc(-c2cccnc2)n1 | 17.4 | 0.8496 | 0.00014
Cc1ccc(NC(=O)c2ccc(CN3CCN(C)CC3)cc2)cc1Nc1nccc(-c2cccnc2)n1 [IMATINIB] | 0.11 | – | –
Nc1cccc(Nc2nccc(-c3cccnc3)n2)c1 | 21.7 | > 10 | –
Cn1nnc2c(C(N)=O)ncn2c1=O [TEMOZOLOMIDE] | 156 | > 100 | 0.0013
